Results as given in publication PMC3256319 (Investigational New Drugs, 2010).
Several values for one entry are separate records, joined by “and”; a condition that tells them apart may be missing. Equal values may be shown once.

Tests used:
[1] = cited from earlier work
[2] = type: in vivo, human healthy volunteers
[3] = ketoconazole 400 mg; based on IC50 in human liver microsomal preparations
[4] = Blood pressure change from baseline in crossover study; type: in vivo, human healthy volunteers
Outline: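 Randomized two-way crossover in healthy volunteers with placebo on day –1 and a 14-day washout. In one arm, a single oral 5-mg dose was given on day 1 after an overnight fast of at least 8 h. In the other, oral ketoconazole 400 mg/day was given on days 1–7, with the 5-mg dose given alongside it on day 4. BP was measured before blood sampling at PK timepoints and at 10 h post-dose, expressed as time-matched change from baseline. Analysis required at least one baseline and one post-baseline reading.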

tumor growth = details: pre-clinical tumor growth inhibition studies; cited from earlier work
Safety and tolerability = type: in vivo, human healthy volunteers
Outline: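 Healthy volunteers in a randomized crossover separated by a 14-day washout. Treatments were a single fasted oral 5-mg dose on day 1, or ketoconazole 400 mg/day on days 1–7 with the 5-mg dose on day 4. Safety was monitored through adverse events, vital signs, ECGs, laboratory tests and physical examinations. AEs were graded by NCI CTCAE v3.0. All subjects receiving at least one dose of any study medication were included.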

[5] = Intrinsic clearance converted from in vivo systemic clearance; parameters: species or system human healthy volunteers
[6] = concurrent administration of phenytoin, one patient; cited from earlier work
[7] = system: axitinib metabolism in human liver microsomes; type: in vitro ADME; details: probe axitinib
[8] = in the presence of ketoconazole
[9] = axitinib in combination with ketoconazole

CNC(=O)c1ccccc1Sc1ccc2c(/C=C/c3ccccn3)n[nH]c2c1 [Axitinib]
average axitinib plasma concentration in clinical trials ([1]; after dosing 5 mg twice daily): 0.19 ± 0.12 nmol/L | effective plasma terminal half-life [1]: 2 to 5 h | oral absolute bioavailability [1]: approximately 58% | time of peak plasma concentrations after dosing ([1]; oral, fed state): 1 to 4 h | pre-dose axitinib plasma concentration ([2]; all pre-dose samples, below lower limit of quantification): < 0.100 ng/mL | half-life ([2]; human, plasma, oral, 5 mg): 9.44 h | fold increase in axitinib geometric mean AUC0–∞ observed clinically [2, 8]: 2.06 fold and ~ 2 fold | fold increase in axitinib geometric mean Cmax observed clinically [2, 8]: 1.50 fold and ~ 1.5 fold | predicted fold increase in axitinib geometric mean AUC0–∞ [3]: 1.8 fold | predicted fold increase in axitinib geometric mean Cmax [3]: 1.5 fold | mean time-matched changes from baseline in BP [4, 9]: minimal | mean time-matched changes from baseline in BP ([4]; axitinib treatment alone): minimal | effective axitinib concentration (tumor growth): 0.28 to 0.85 nmol/L | tolerability (Safety and tolerability; axitinib alone, single 5-mg dose): well tolerated | tolerability (Safety and tolerability; [9]): well tolerated | clearance attributed to non-metabolic pathways, share ([5]; remaining clearance): 20% | contribution of CYP3A to total CLint ([5]; sensitivity analyses): 50% | contribution of glucuronidation to total CLint ([5]; sensitivity analyses): 30% | fold reduction of axitinib AUC0–24 [6]: approximately 10 fold | fold reduction of axitinib Cmax [6]: approximately 10 fold

CC(=O)N1CCN(c2ccc(OCC3COC(Cn4ccnc4)(c4ccc(Cl)cc4Cl)O3)cc2)CC1 (stereo not drawn) [Ketoconazole, ketoconazole]
IC50 [7]: 400 nM
